According to ChEMBL document CHEMBL2169854, “New insight into the central benzodiazepine receptor-ligand interactions: design, synthesis, biological evaluation, and molecular modeling of 3-substituted 6-phenyl-4H-imidazo[1,5-a][1,4]benzodiazepines and related compounds” (J Med Chem, 2011):
Active and inactive are the calls of the source. The rule behind the calls is not given here.

Columns and labels:
[1] = Displacement of [3H]flumazenil from central benzodiazepine receptor in bovine cortical membrane after 90 mins by beta liquid scintillation counting; type: cell membranes, Bos taurus
In short: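 At least six concentrations spanning 3 log units were tested in 2% DMSO. Ki was obtained by Cheng–Prusoff (Kd 0.85 nM bovine, 0.91 nM human), mean of three determinations.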

[2] = target: GABA-A receptor; alpha-1/beta-2/gamma-2 (Homo sapiens) (UniProt P14867+P47870+P18507); experiment: Antagonist at human recombinant GABA-A alpha1beta2gamma2L receptor expressed in Xenopus laevis oocytes assessed as blockade of diazepam-induced potentiation of GABA-induced chloride current at 10 uM incubated 60 seconds before addition of GABA measured after 30 seconds at holding potential -70 mV by two-microelectrode voltage clamp technique; type: functional, cell-based; conditions: Oocyte
In short: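 Oocytes expressing human α1β2γ2L, α2β1γ2L or α5β2γ2L receptors were clamped at −70 mV. Compound at 10 μM was tested against the enhancement of the GABA EC10 response by 1.0 μM diazepam, with 60 s preapplication and 30 s coapplication. The response was expressed as percent potentiation, from 2–3 oocytes.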

[3] = target: GABA A receptor alpha-1/beta-1/gamma-2 (Homo sapiens) (UniProt P14867+P18507+P18505); experiment: (§1) Modulation of human recombinant GABA-A alpha1beta1gamma2L receptor expressed in Xenopus laevis oocytes assessed as effect on GABA-induced chloride current at 1 uM incubated 60 seconds before addition of GABA measured after 30 seconds at holding potential -70 mV by two-microelectrode voltage clamp technique relative to control; type: cell-based; conditions: Oocyte
Rattus norvegicus [4] = species on record: Rattus norvegicus; experiment: Partial agonist activity at central benzodiazepine receptor in Sprague-Dawley rat cerebrocortical synaptoneurosomes assessed as increase in GABA-induced [36]chloride ion flow after 10 seconds by beta liquid scintillation counting; type: functional
In short: (§2)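 Cerebral cortex from male Sprague-Dawley rats was homogenised and filtered, and synaptoneurosomes were washed in HEPES pH 7 buffer (145 mM NaCl, 5 mM KCl, 5 mM MgCl2, 1 mM CaCl2, 10 mM glucose). Aliquots of 1.5–2 mg protein were preincubated 10 min at 30 C. Drug was added with 0.2 μCi 36Cl−, uptake was stopped at 10 s, and filter-bound radioactivity was counted by scintillation.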

Oocyte = experiment: as §1, with “alpha5beta2gamma2L” for “alpha1beta1gamma2L”, “10” for “1”; type: cell-based
[5] = Displacement of [3H]flumazenil from central benzodiazepine receptor in human cortical membrane after 90 mins by beta liquid scintillation counting; type: cell membranes
[6] = target: T1, GABA A receptor alpha-2/beta-2/gamma-2 (Homo sapiens, UniProt P18507+P47869+P47870); experiment: Displacement of [3H]flumazenil from human recombinant GABA-A alpha2beta2gamma2L receptor expressed in HEK293 cells; type: cell-based
T1 sequence (P47870 whole entry): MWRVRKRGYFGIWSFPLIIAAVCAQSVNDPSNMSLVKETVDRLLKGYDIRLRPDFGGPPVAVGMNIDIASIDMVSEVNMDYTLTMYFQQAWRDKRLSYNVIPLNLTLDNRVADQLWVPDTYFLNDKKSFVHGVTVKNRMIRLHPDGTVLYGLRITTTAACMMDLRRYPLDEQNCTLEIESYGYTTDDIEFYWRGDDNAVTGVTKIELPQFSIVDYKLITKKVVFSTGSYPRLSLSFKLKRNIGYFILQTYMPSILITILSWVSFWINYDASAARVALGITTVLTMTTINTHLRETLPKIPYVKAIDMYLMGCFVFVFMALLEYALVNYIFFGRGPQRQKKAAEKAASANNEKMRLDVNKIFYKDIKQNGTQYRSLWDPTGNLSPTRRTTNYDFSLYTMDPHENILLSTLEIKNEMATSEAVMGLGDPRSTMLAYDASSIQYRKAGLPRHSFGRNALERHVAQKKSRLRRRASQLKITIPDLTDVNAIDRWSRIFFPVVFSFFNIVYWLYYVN
T1 sequence (P18507 whole entry): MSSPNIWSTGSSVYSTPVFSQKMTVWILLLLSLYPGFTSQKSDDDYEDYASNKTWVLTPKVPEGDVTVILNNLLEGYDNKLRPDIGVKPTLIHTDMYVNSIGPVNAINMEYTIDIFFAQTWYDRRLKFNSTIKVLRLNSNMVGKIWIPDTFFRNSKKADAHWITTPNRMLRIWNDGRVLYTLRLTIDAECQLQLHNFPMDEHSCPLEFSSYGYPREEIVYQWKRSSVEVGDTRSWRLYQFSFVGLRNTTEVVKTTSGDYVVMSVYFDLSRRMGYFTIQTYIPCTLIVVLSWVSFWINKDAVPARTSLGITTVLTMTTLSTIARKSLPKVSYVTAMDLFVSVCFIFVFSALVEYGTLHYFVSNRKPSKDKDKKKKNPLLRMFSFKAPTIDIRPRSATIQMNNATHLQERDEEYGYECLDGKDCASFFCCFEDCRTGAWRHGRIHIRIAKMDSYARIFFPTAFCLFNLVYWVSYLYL
T1 sequence (P47869 whole entry): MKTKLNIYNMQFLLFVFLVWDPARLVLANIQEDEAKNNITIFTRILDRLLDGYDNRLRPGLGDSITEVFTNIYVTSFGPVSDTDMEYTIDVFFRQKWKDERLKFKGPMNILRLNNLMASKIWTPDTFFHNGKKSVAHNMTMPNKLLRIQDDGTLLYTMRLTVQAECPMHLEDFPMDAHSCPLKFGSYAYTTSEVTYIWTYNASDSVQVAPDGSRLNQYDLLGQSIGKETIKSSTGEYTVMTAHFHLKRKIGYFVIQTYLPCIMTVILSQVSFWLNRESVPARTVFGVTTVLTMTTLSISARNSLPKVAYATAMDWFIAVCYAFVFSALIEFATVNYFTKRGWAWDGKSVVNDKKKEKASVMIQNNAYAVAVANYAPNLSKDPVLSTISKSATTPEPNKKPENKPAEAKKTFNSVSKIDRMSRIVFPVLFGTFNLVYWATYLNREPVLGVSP
In short: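 Membranes came from stably transfected HEK293 lines expressing α2β2γ2 or α5β3γ2, grown in MEM/EBSS with 10% FCS at 37 C, and were resuspended in 10 mM potassium phosphate pH 7.4 with 100 mM KCl. […] At least six concentrations were tested, DMSO ≤1%. Ki was obtained by Cheng–Prusoff from n = 3 experiments run in triplicate.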

Mus musculus [7] = experiment: Antiamnesic activity against scopolamine-induced amnesic effect in mouse at 10 mg/kg, po by passive avoidance test; type: functional, organism-based; set-up: dose 10 mg/kg
In short: (§3)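 In a mouse passive-avoidance test, oral doses in 1% CMC were tested against amnesia induced by 1.5 mg/kg scopolamine ip. Retention latency was scored and compared with controls by ANOVA.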

Rattus norvegicus [8] = species on record: Rattus norvegicus; experiment: Agonist activity at central benzodiazepine receptor in Sprague-Dawley rat cerebrocortical synaptoneurosomes assessed as increase in GABA-induced [36]chloride ion flow after 10 seconds by beta liquid scintillation counting; type: functional; in short: as §2
Mus musculus [9] = experiment: Antiamnesic activity against scopolamine-induced amnesic effect in mouse assessed as increase in retention latency period at 3 mg/kg, po by passive avoidance test; type: functional, organism-based; set-up: dose 3 mg/kg; in short: as §3
Mus musculus [10] = experiment: […] activity in mouse assessed as effect on explorative activity measuring number of inspections at 10 mg/kg, po after 5 mins by hole-board test relative to CMC-treated control; type: functional, organism-based; set-up: dose 10 mg/kg
In short: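 Mice dosed orally in 1% CMC were placed singly on a 16-hole board for 5 min. Photocells counted plane movements (spontaneous motility) and hole explorations. Groups of 12–15 mice were compared with CMC controls.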

Row | SMILES | Ki [1] [nM] | Activity [2] | Activity [3] [%] | Activity (Rattus norvegicus [4]) | Activity (Oocyte) [%] | Ki [5] [nM] | Ki [6] [nM] | Activity (Mus musculus [7]) | Activity (Rattus norvegicus [8]) | Activity (Mus musculus [9]) | Activity (Mus musculus [10])
1 | CCOC(=O)c1ncn2c1CN=C(c1ccc(C)cc1)c1ccccc1-2 | 11.4 | Active | 0 | Active | -22 | 18.5 | 105 |  |  |  | 
2 | CCOC(=O)c1ncn2c1CN=C(c1ccc(F)cc1)c1cc(F)ccc1-2 | 10.9 | Active | -7.5 |  | -16 | 22.3 | 60 | Active | Active | Active | inactive
